≈ marks a conversion by molar mass, not a printed value.
Experiments:
Assay type in all cases: functional
Staphylococcus aureus [1] = experiment: Antibacterial activity against methicillin-sensitive Staphylococcus aureus ATCC 29213 by broth microdilution method
Outline: (§1)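 MICs were determined by broth microdilution following CLSI recommendations, with clarithromycin and telithromycin run as reference antibiotics.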

Staphylococcus aureus [2] = experiment: Antibacterial activity against methicillin-resistant Staphylococcus aureus ATCC 33591 by broth microdilution method
Outline: (§2)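 MIC values were determined by broth microdilution following Clinical and Laboratory Standards Institute (CLSI) recommendations.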

[3] = system: Staphylococcus epidermidis; experiment: Antibacterial activity against methicillin-sensitive Staphylococcus epidermidis ATCC 12228 by broth microdilution method; outline: as §1
[4] = system: Staphylococcus epidermidis; experiment: Antibacterial activity against methicillin-resistant Staphylococcus epidermidis 13-3 by broth microdilution method; outline: as §2
Streptococcus pyogenes [5] = experiment: Antibacterial activity against […] Streptococcus pyogenes 12-8 by broth microdilution method; outline: as §1
Streptococcus pyogenes [6] = experiment: Antibacterial activity against methicillin-resistant Streptococcus pyogenes 12-1 by broth microdilution method; outline: as §2
Moraxella catarrhalis [7] = experiment: Antibacterial activity against clarithromycin-sensitive Moraxella catarrhalis 12-1 by broth microdilution method; outline: as §1
Klebsiella pneumoniae = experiment: Antibacterial activity against extended spectrum beta-lactamases producing Klebsiella pneumoniae ATCC 700603 by broth microdilution method; outline: as §1
Moraxella catarrhalis [8] = experiment: Antibacterial activity against clarithromycin-resistant Moraxella catarrhalis 12-2 by broth microdilution method; outline: as §2
Escherichia coli = experiment: Antibacterial activity against extended spectrum beta-lactamases non-producing Escherichia coli ATCC 25922 by broth microdilution method; outline: as §1
Pseudomonas aeruginosa = experiment: Antibacterial activity against Pseudomonas aeruginosa ATCC 27853 by broth microdilution method; outline: as §1
Staphylococcus aureus [9] = experiment: Antibacterial activity against methicillin-sensitive Staphylococcus aureus 11B122 by broth microdilution method; outline: as §1
Staphylococcus aureus [10] = experiment: Antibacterial activity against methicillin-resistant Staphylococcus aureus 11B117 by broth microdilution method; outline: as §2
[11] = system: Staphylococcus epidermidis; experiment: Antibacterial activity against methicillin-sensitive Staphylococcus epidermidis 11X315 by broth microdilution method; outline: as §2
[12] = system: Staphylococcus epidermidis; experiment: Antibacterial activity against methicillin-resistant Staphylococcus epidermidis 11C176 by broth microdilution method; outline: as §2
Streptococcus pneumoniae [13] = experiment: Antibacterial activity against erythromycin-sensitive Streptococcus pneumoniae 11G364 by broth microdilution method; outline: as §1
Streptococcus pneumoniae [14] = experiment: Antibacterial activity against erythromycin-resistant Streptococcus pneumoniae 11 J011 by broth microdilution method; outline: as §2
Streptococcus pyogenes [15] = experiment: Antibacterial activity against erythromycin-sensitive Streptococcus pyogenes 11L264 by broth microdilution method; outline: as §1
Streptococcus pyogenes [16] = experiment: Antibacterial activity against erythromycin-resistant Streptococcus pyogenes 11 N369 by broth microdilution method; outline: as §2
Haemophilus influenzae [17] = experiment: Antibacterial activity against azithromycin-sensitive Haemophilus influenzae 11P042 by broth microdilution method; outline: as §1
Haemophilus influenzae [18] = experiment: Antibacterial activity against azithromycin-resistant Haemophilus influenzae 11Q373 by broth microdilution method; outline: as §2

SMILES | MIC (Staphylococcus aureus [1]) [µg/mL] | MIC (Staphylococcus aureus [2]) [µg/mL] | MIC [3] [µg/mL] | MIC [4] [µg/mL] | MIC (Streptococcus pyogenes [5]) [µg/mL] | MIC (Streptococcus pyogenes [6]) [µg/mL] | MIC (Moraxella catarrhalis [7]) [µg/mL] | MIC (Klebsiella pneumoniae) [µg/mL] | MIC (Moraxella catarrhalis [8]) [µg/mL] | MIC (Escherichia coli) [µg/mL] | MIC (Pseudomonas aeruginosa) [µg/mL] | MIC (Staphylococcus aureus [9]) [µg/mL] | MIC (Staphylococcus aureus [10]) [µg/mL] | MIC [11] [µg/mL] | MIC [12] [µg/mL] | MIC (Streptococcus pneumoniae [13]) [µg/mL] | MIC (Streptococcus pneumoniae [14]) [µg/mL] | MIC (Streptococcus pyogenes [15]) [µg/mL] | MIC (Streptococcus pyogenes [16]) [µg/mL] | MIC (Haemophilus influenzae [17]) [µg/mL] | other results
CC[C@H]1OC(=O)[C@H](C)C(=O)[C@H](C)[C@@H](O[C@@H]2O[C@H](C)C[C@H](N(C)C)[C@H]2O)[C@](C)(OC)C[C@@H](C)C(=O)[C@H](C)[C@H]2N(CC/C=C/c3cncc4cc(OCc5ccccc5)ccc34)C(=O)O[C@]12C | 1 (≈ 1.11 µM) | 8 (≈ 8.89 µM) | 1 (≈ 1.11 µM) | 16 (≈ 17.8 µM) | 0.25 (≈ 0.278 µM) | 8 (≈ 8.89 µM) | 0.5 (≈ 0.555 µM) | > 256 | 8 (≈ 8.89 µM) | > 256 | > 256 |  |  |  |  |  |  |  |  |  | 
CC[C@H]1OC(=O)[C@H](C)C(=O)[C@H](C)[C@@H](O[C@@H]2O[C@H](C)C[C@H](N(C)C)[C@H]2O)[C@](C)(OC)C[C@@H](C)C(=O)[C@H](C)[C@H]2N(CCCCn3cnc(-c4cccnc4)c3)C(=O)O[C@]12C [TELITHROMYCIN] | 0.015 (≈ 0.0185 µM) | > 256 | 0.015 (≈ 0.0185 µM) | > 256 | 0.03 (≈ 0.0369 µM) | > 256 | 0.125 (≈ 0.154 µM) | 64 (≈ 78.8 µM) | > 256 | 8 (≈ 9.85 µM) | 32 (≈ 39.4 µM) | 0.062 (≈ 0.0764 µM) | > 64 | 0.062 (≈ 0.0764 µM) | 0.031 (≈ 0.0382 µM) | 0.016 (≈ 0.0197 µM) | 0.031 (≈ 0.0382 µM) | 0.008 (≈ 0.00985 µM) | 0.125 (≈ 0.154 µM) | 1 (≈ 1.23 µM) | MIC (Haemophilus influenzae [18]): 4 µg/mL (≈ 4.93 µM)
CC[C@H]1OC(=O)[C@H](C)C(=O)[C@H](C)[C@@H](O[C@@H]2O[C@H](C)C[C@H](N(C)C)[C@H]2O)[C@](C)(OC)C[C@@H](C)C(=O)[C@H](C)[C@H]2N(CCCCc3cnc4ccccc4c3)C(=O)O[C@]12C |  |  |  |  |  |  |  |  |  |  |  | 0.125 (≈ 0.157 µM) | 64 (≈ 80.4 µM) | 0.062 (≈ 0.0779 µM) | 0.062 (≈ 0.0779 µM) | ≤ 0.004 | 0.062 (≈ 0.0779 µM) | 0.008 (≈ 0.0101 µM) | 0.5 (≈ 0.628 µM) | 0.5 (≈ 0.628 µM) | MIC (Haemophilus influenzae [18]): 4 µg/mL (≈ 5.03 µM)
CC[C@H]1OC(=O)[C@@](C)(F)C(=O)[C@H](C)[C@@H](O[C@@H]2O[C@H](C)C[C@H](N(C)C)[C@H]2O)[C@](C)(OC)C[C@@H](C)C(=O)[C@H](C)[C@H]2N(CCCOc3cnc4ccccc4c3)C(=O)O[C@]12C | 0.015 (≈ 0.0184 µM) | 64 (≈ 78.4 µM) | 0.015 (≈ 0.0184 µM) | 128 (≈ 157 µM) | 0.015 (≈ 0.0184 µM) | 64 (≈ 78.4 µM) | 0.015 (≈ 0.0184 µM) | 32 (≈ 39.2 µM) | 64 (≈ 78.4 µM) | 8 (≈ 9.8 µM) | 16 (≈ 19.6 µM) |  |  |  |  |  |  |  |  |  | 
CC[C@H]1OC(=O)[C@H](C)C(=O)[C@H](C)[C@@H](O[C@@H]2O[C@H](C)C[C@H](N(C)C)[C@H]2O)[C@](C)(OC)C[C@@H](C)C(=O)[C@H](C)[C@H]2N(CCCOc3ccc4cccnc4c3)C(=O)O[C@]12C | 0.015 (≈ 0.0188 µM) | 256 (≈ 321 µM) | 0.03 (≈ 0.0376 µM) | > 256 | 0.015 (≈ 0.0188 µM) | > 256 | 0.015 (≈ 0.0188 µM) | 128 (≈ 160 µM) | 64 (≈ 80.2 µM) | 16 (≈ 20.1 µM) | 32 (≈ 40.1 µM) |  |  |  |  |  |  |  |  |  | 
CC[C@H]1OC(=O)[C@H](C)C(=O)[C@H](C)[C@@H](O[C@@H]2O[C@H](C)C[C@H](N(C)C)[C@H]2O)[C@](C)(OC)C[C@@H](C)C(=O)[C@H](C)[C@H]2N(CC/C=C/c3cncc4ccc(OCc5ccccc5)cc34)C(=O)O[C@]12C | 1 (≈ 1.11 µM) | 8 (≈ 8.89 µM) | 1 (≈ 1.11 µM) | 8 (≈ 8.89 µM) | 0.125 (≈ 0.139 µM) | 8 (≈ 8.89 µM) | 1 (≈ 1.11 µM) | > 256 | 4 (≈ 4.44 µM) | > 256 | > 256 |  |  |  |  |  |  |  |  |  | 
CC[C@H]1OC(=O)[C@H](C)C(=O)[C@H](C)[C@@H](O[C@@H]2O[C@H](C)C[C@H](N(C)C)[C@H]2O)[C@](C)(OC)C[C@@H](C)C(=O)[C@H](C)[C@H]2N(CC/C=C/c3cncc4cc(OC)ccc34)C(=O)O[C@]12C | 0.06 (≈ 0.0728 µM) | 64 (≈ 77.7 µM) | 0.015 (≈ 0.0182 µM) | 64 (≈ 77.7 µM) | 0.015 (≈ 0.0182 µM) | 32 (≈ 38.8 µM) | 0.015 (≈ 0.0182 µM) | > 256 | 8 (≈ 9.71 µM) | 64 (≈ 77.7 µM) | 64 (≈ 77.7 µM) |  |  |  |  |  |  |  |  |  | 
CC[C@H]1OC(=O)[C@H](C)C(=O)[C@H](C)[C@@H](O[C@@H]2O[C@H](C)C[C@H](N(C)C)[C@H]2O)[C@](C)(OC)C[C@@H](C)C(=O)[C@H](C)[C@H]2N(CCCSc3cnc4ccccc4c3)C(=O)O[C@]12C |  |  |  |  |  |  |  |  |  |  |  | 0.125 (≈ 0.154 µM) | > 64 | 0.125 (≈ 0.154 µM) | 0.125 (≈ 0.154 µM) | 0.008 (≈ 0.00983 µM) | 0.125 (≈ 0.154 µM) | 0.016 (≈ 0.0197 µM) | 0.5 (≈ 0.614 µM) | 16 (≈ 19.7 µM) | MIC (Haemophilus influenzae [18]): 32 µg/mL (≈ 39.3 µM)

Source: ChEMBL document CHEMBL4118285, “Synthesis and antibacterial activity of novel ketolides with 11,12-quinoylalkyl side chains” (2018)
